Measurements published in ChEMBL document CHEMBL3393048, “Discovery of potent cytotoxic ortho-aryl chalcones as new scaffold targeting tubulin and mitosis with affinity-based fluorescence” (J Med Chem, 2014).
Activity calls are given as the source filed them. The calls are words filed in the database; no cut-off is given here.

Columns and labels:
[1] = tested on: A549; experiment: Antiproliferative activity against human A549 cells after 48 hrs by SRB method; type: functional, cell-based; settings: A549, 48 h
Outline: (§1)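 SRB assay. Cells in DMEM high glucose with 10% FBS were seeded at 5000/well and grown 24 h; a day-0 plate was fixed at that point. Compounds were added in triplicate for 48 h. Cells were fixed with TCA at 4 °C for 1 h, stained with 0.4% SRB, and the dye was solubilized in 10 mM Tris pH 10.4. OD was read at 515 nm with day-0 OD subtracted. IC50 came from nonlinear regression of dose–response curves from at least two independent experiments.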

[2] = Antiproliferative activity against human CNE2 cells after 48 hrs by SRB method; type: functional, cell-based; settings: CNE-2, 48 h
Outline: (§2)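 SRB assay. Cells in DMEM high glucose with 10% FBS were seeded at 5000/well and grown 24 h; a day-0 plate was fixed at that point. Compounds were added in triplicate for 48 h. IC50 came from nonlinear regression of dose–response curves from at least two independent experiments.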

[3] = tested on: SW480; experiment: Antiproliferative activity against human SW480 cells after 48 hrs by SRB method; type: functional, cell-based; settings: SW480, 48 h; outline: as §2
[4] = tested on: MCF7; experiment: Antiproliferative activity against human MCF7 cells after 48 hrs by SRB method; type: functional, cell-based; settings: MCF7, 48 h; outline: as §2
[5] = tested on: HepG2; experiment: Antiproliferative activity against human HepG2 cells after 48 hrs by SRB method; type: functional, cell-based; settings: HepG2, 48 h; outline: as §2
[6] = target: Tubulin (Homo sapiens) (UniProt P68371+Q9H4B7+P0DPH7+P68366+Q13509+Q71U36+P04350+Q3ZCM7+P07437+P68363+Q9BQE3+Q6PEY2+Q13885+Q9BVA1+Q9BUF5); experiment: Inhibition of tubulin polymerization (unknown origin) at 20 uM by DAPI staining-based fluorescence microscopy; type: protein-complex assay
[7] = tested on: A2780; experiment: Antiproliferative activity against human A2780 cells after 48 hrs by SRB method; type: functional, cell-based; settings: A2780, 48 h; outline: as §2
[8] = tested on: A2780; experiment: Antiproliferative activity against taxol-resistant human A2780 cells after 48 hrs by SRB method; type: functional, cell-based; settings: A2780, 48 h; outline: as §2
[9] = Antiproliferative activity against human HCT8 cells after 48 hrs by SRB method; type: functional, cell-based; settings: HCT-8, 48 h; outline: as §2
[10] = Antiproliferative activity against vincristine-resistant human HCT8 cells after 48 hrs by SRB method; type: functional, cell-based; settings: HCT-8, 48 h; outline: as §1
[11] = tested on: A549; experiment: Antiproliferative activity against cis-platinum-resistant human A549 cells after 48 hrs by SRB method; type: functional, cell-based; settings: A549, 48 h; outline: as §1
[12] = tested on: MCF7; experiment: Antiproliferative activity against doxorubicin-resistant human MCF7 cells after 48 hrs by SRB method; type: functional, cell-based; settings: MCF7, 48 h; outline: as §2
[13] = tested on: A2780; experiment: Drug resistance index, ratio of IC50 for taxol-resistant human A2780 cells to IC50 for human A2780 cells; type: functional
Outline: (§3)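 Drug resistance index = IC50 in the resistant line / IC50 in its parental line. […] Pairs: A549/CDDP vs A549, MCF-7/DOX vs MCF-7, A2780/TAX vs A2780, HCT-8/VCT vs HCT-8.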

[14] = Drug resistance index, ratio of IC50 for vincristine-resistant human HCT8 cells to IC50 for human HCT8 cells; type: functional, HCT-8; outline: as §3
[15] = tested on: A549; experiment: Drug resistance index, ratio of IC50 for cis-platinum-resistant human A549 cells to IC50 for human A549 cells; type: functional; outline: as §3
[16] = tested on: MCF7; experiment: Drug resistance index, ratio of IC50 for doxorubicin-resistant human MCF7 cells to IC50 for human MCF7 cells; type: functional; outline: as §3
[17] = target: Tubulin; experiment: Inhibition of tubulin polymerization (unknown origin) by DAPI staining-based fluorescence microscopy; type: protein-complex assay, Homo sapiens
Outline: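 Purified tubulin (99% pure; 20 μM as supplied) mixed with compound in general tubulin buffer (80 mM PIPES pH 6.9, 2.0 mM MgCl₂, 0.5 mM EGTA) with 1 mM GTP, 20% glycerol and DAPI reporter. Polymerization tracked kinetically at 37 °C as fluorescence rise (ex 360, em 450 nm). Duplicate wells per concentration. IC50 from at least two independent experiments.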

[18] = tested on: A549; experiment: Cell cycle arrest in human A549 cells assessed as accumulation at G2/M phase at 7.81 to 250 nM after 24 hrs by Hoechst 33342 staining-based ArrayScanVTI analysis; type: functional
Outline: (§4)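 A549 cells were seeded at 5000/well, cultured overnight, then treated 24 h over a 7.81–250 concentration series. Cells were fixed in prewarmed paraformaldehyde 10 min, permeabilized with Triton X-100, and nuclei stained with Hoechst 33342. Imaging was by ArrayScan VTI high-content analysis. Phase percentage = cells within a gated fluorescence intensity / total cells counted.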

[19] = tested on: A549; experiment: Cell cycle arrest in human A549 cells assessed as accumulation at G2/M phase at 62.5 nM after 24 hrs by Hoechst 33342 staining-based ArrayScanVTI analysis; type: functional; outline: as §4

| IC50 [1] | IC50 [3] | IC50 [4] | IC50 [5] | Compound | IC50 [2] | also measured |
| --- | --- | --- | --- | --- | --- | --- |
| 31000 nM | 23000 nM | 23000 nM | 12000 nM | Cc1ccc(/C=C/C(=O)c2ccccc2-c2ccc(F)cc2)o1 | 14000 nM | – |
| 940 nM | 340 nM | 560 nM | 190 nM | COc1ccc(C(=O)/C=C/c2ccccc2-c2ccc(F)cc2)cc1O | 750 nM | – |
| 65 nM | 57 nM | 190 nM | 23 nM | COc1ccc(/C=C/C(=O)c2ccccc2-c2ccc(F)cc2)cc1O | 87 nM | IC50 [7]: 27 nM; IC50 [8]: 500 nM; IC50 [9]: 38 nM; IC50 [10]: 420 nM; IC50 [11]: 430 nM; IC50 [12]: 7 nM; Ratio IC50 [13]: 18; Ratio IC50 [14]: 11; Ratio IC50 [15]: 10; Ratio IC50 [16]: 0.04; Activity [18]: Active; Activity [19]: Active; IC50 [17]: 1300 nM |
| 7500 nM | 8300 nM | 7100 nM | 6600 nM | COc1ccc(C(=O)/C=C/c2ccccc2-c2ccc(F)cc2)cc1OC | 7600 nM | – |
| 8200 nM | 8400 nM | 8800 nM | 6300 nM | COc1ccc(C(=O)/C=C/c2ccccc2-c2ccc(F)cc2)cc1 | 9000 nM | – |
| 7100 nM | 5700 nM | 5300 nM | 5000 nM | COc1cccc(/C=C/C(=O)c2ccccc2-c2ccc(F)cc2)c1OC | 5200 nM | inhibition [6]: Active |
| 4100 nM | 5200 nM | 3100 nM | 2100 nM | COc1ccc(OC)c(/C=C/C(=O)c2ccccc2-c2ccc(OC)c(OC)c2)c1 | 2400 nM | inhibition [6]: Active |
| 330 nM | 160 nM | 1200 nM | 150 nM | COc1ccc(/C=C/C(=O)c2ccccc2-c2cccc(F)c2)cc1OC | 650 nM | – |
| 440 nM | 570 nM | 240 nM | 95 nM | COc1ccc(/C=C/C(=O)c2ccccc2-c2ccc(F)cc2)cc1OC | 81 nM | – |
| > 50000 nM | > 50000 nM | > 50000 nM | > 50000 nM | COc1ccc(CNC(=O)c2ccccc2-c2ccc(F)cc2)cc1OC | > 50000 nM | – |
| 4600 nM | 4200 nM | 5400 nM | 3100 nM | COc1cc(C(=O)/C=C/c2ccccc2-c2ccc(F)cc2)ccc1O | 4800 nM | – |
| 1100 nM | 2400 nM | 1700 nM | 520 nM | COc1ccc(OC)c(/C=C/C(=O)c2ccccc2-c2ccc(F)cc2)c1 | 750 nM | – |
| 1600 nM | 890 nM | 1100 nM | 600 nM | COc1ccc(/C=C/C(=O)c2ccccc2-c2ccc(OC)c(OC)c2)cc1 | 320 nM | – |
| 8600 nM | 6800 nM | 7100 nM | 4300 nM | COc1ccc(-c2ccccc2C(=O)/C=C/c2ccc(F)cc2)cc1OC | 5400 nM | inhibition [6]: inactive |

Further lines, the compound ahead of its results:

| Compound | IC50 [1] | IC50 [3] | IC50 [4] | IC50 [5] | IC50 [2] | also measured |
| --- | --- | --- | --- | --- | --- | --- |
| COc1ccc(C(=O)/C=C/c2ccccc2-c2ccc(F)nc2)cc1 | > 50000 nM | 10000 nM | 13000 nM | 8200 nM | 13000 nM | – |
| O=C(/C=C/c1cccs1)c1ccccc1-c1ccc(F)cc1 | 12000 nM | 16000 nM | 9500 nM | 6200 nM | 5900 nM | inhibition [6]: Active |
| COc1ccc(/C=C/C(=O)c2ccccc2-c2cccc(F)c2)cc1 | 280 nM | 140 nM | 640 nM | 110 nM | 73 nM | IC50 [7]: 160 nM; IC50 [8]: 860 nM; IC50 [9]: 200 nM; IC50 [10]: 220 nM; IC50 [11]: 480 nM; IC50 [12]: 84 nM; Ratio IC50 [13]: 5.2; Ratio IC50 [14]: 1.1; Ratio IC50 [15]: 2.1; Ratio IC50 [16]: 0.64; IC50 [17]: 4000 nM |
| COc1cc(C(=O)/C=C/c2ccccc2-c2ccc(F)nc2)ccc1O | 13000 nM | 8500 nM | 27000 nM | 9900 nM | 19000 nM | – |
| COc1ccc(/C=C/C(=O)c2ccccc2-c2ccc(F)nc2)cc1 | 930 nM | 330 nM | 2700 nM | 290 nM | 160 nM | – |
| COc1cc(C(=O)/C=C/c2ccccc2-c2ccc(F)cc2)cc(OC)c1OC | 2200 nM | 2200 nM | 9100 nM | 12000 nM | 3800 nM | – |
| COc1ccc(/C=C/C(=O)c2ccccc2-c2ccc(F)nc2)cc1OC | 1200 nM | 1300 nM | 2800 nM | 1000 nM | 1600 nM | – |
| COc1ccc(-c2ccccc2C(=O)/C=C/c2ccc(Br)cc2)cc1OC | 6800 nM | 6500 nM | 8300 nM | 3300 nM | 4800 nM | inhibition [6]: inactive |
| COc1ccc(/C=C/C(=O)c2ccccc2-c2cccnc2)cc1 | 580 nM | 200 nM | 830 nM | 97 nM | 64 nM | – |
| COc1ccc(C(=O)/C=C/c2ccccc2-c2ccc(F)nc2)cc1O | 3200 nM | 1600 nM | 2000 nM | 1800 nM | 2100 nM | – |
| O=C(/C=C/c1ccccc1-c1ccc(F)cc1)c1cccc(O)c1 | 6900 nM | 8700 nM | 9300 nM | 4200 nM | 7300 nM | – |
| COc1ccc(CNC(=O)c2ccccc2-c2ccc(F)cc2)cc1 | > 50000 nM | > 50000 nM | > 50000 nM | > 50000 nM | > 50000 nM | – |
| O=C(/C=C/c1ccccc1-c1ccc(F)nc1)c1cccc(O)c1 | 6900 nM | 7400 nM | 12000 nM | 6400 nM | 8700 nM | – |
| CC(=O)O[C@H]1C(=O)[C@@]2(C)[C@H]([C@H](OC(=O)c3ccccc3)[C@]3(O)C[C@H](OC(=O)[C@H](O)[C@@H](NC(=O)c4ccccc4)c4ccccc4)C(C)=C1C3(C)C)[C@]1(OC(C)=O)CO[C@@H]1C[C@@H]2O [PACLITAXEL] | – | 7 nM | – | 28 nM | – | IC50 [9]: 21 nM; IC50 [10]: 2600 nM |
| COc1ccc(/C=C/C(=O)c2ccccc2-c2cc(OC)c(OC)c(OC)c2)cc1O | 290 nM | 300 nM | 680 nM | 190 nM | 790 nM | IC50 [7]: 380 nM; IC50 [8]: 1600 nM; IC50 [9]: 520 nM; IC50 [10]: 2000 nM; IC50 [11]: 590 nM; IC50 [12]: 170 nM; Ratio IC50 [13]: 4.3; Ratio IC50 [14]: 4; Ratio IC50 [15]: 2; Ratio IC50 [16]: 0.24; IC50 [17]: 2800 nM |
| COc1cccc2c1C(=O)c1c(O)c3c(c(O)c1C2=O)C[C@@](O)(C(=O)CO)C[C@@H]3O[C@H]1C[C@H](N)[C@H](O)[C@H](C)O1 [DOXORUBICIN] | – | – | – | – | – | IC50 [8]: 1900 nM; IC50 [10]: 3400 nM; IC50 [11]: 290 nM |
| COc1ccc(/C=C/C(=O)c2ccccc2-c2ccc(OC)c(OC)c2OC)cc1O | 190 nM | 170 nM | 480 nM | 230 nM | 160 nM | – |
| COc1cc(CNC(=O)c2ccccc2-c2ccc(F)cc2)cc(OC)c1OC | > 50000 nM | > 50000 nM | > 50000 nM | > 50000 nM | > 50000 nM | – |
| COc1ccc(C(=O)/C=C/c2ccccc2-c2ccc(F)nc2)cc1OC | 17000 nM | 15000 nM | 41000 nM | 17000 nM | 17000 nM | – |
